Results on 8 molecules are retold here after ChEMBL document CHEMBL1671710, “Different classes of antibiotics differentially influence shiga toxin production” (2010).

Test [1] concerns Escherichia coli. As to the kind of experiment: microbe, parasite or virus in culture. As to conditions: C600::933W.
Test [2] deals with Escherichia coli. As to the kind of experiment: Antimicrobial activity against Escherichia coli C600::H19B in logarithmic phase encoding Stx-1 gene by broth macrodilution assay.
For test [3], the system named is Escherichia coli. Briefly: Antimicrobial activity against Escherichia coli O157:H7 185 encoding stx gene by broth microdilution method. In kind it is functional, organism-based. For orientation: Broth dilution looks for growth in wells or tubes with falling amounts of substance.
For test [4], the system named is Escherichia coli. Briefly: Antimicrobial activity against Escherichia coli O157:H7 PT-40 in stationary phase encoding Stx-2 gene by broth macrodilution assay.
For test [5], the system named is Escherichia coli. As to the kind of experiment: Antimicrobial activity against Escherichia coli O157:H7 PT-32 in stationary phase encoding Stx-1 and Stx-2 gene by broth macrodilution assay. In kind it is functional. The procedure, abridged: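 Overnight MH-broth cultures (stationary phase) were diluted 1:1,000, then 1:200. 1 ml was mixed with 1.0 ml of antibiotic in MH broth, with trimethoprim:sulfamethoxazole at 1:5, and held overnight at 37°C with rotary aeration. MIC judged visually, corresponding to ∼10^7 CFU/ml.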

In test [6] the test system is Escherichia coli. Briefly: Antimicrobial activity against Escherichia coli C600::H19B in stationary phase encoding Stx-1 gene by broth macrodilution assay.
Test [7] deals with Escherichia coli. As to the kind of experiment: Antimicrobial activity against Escherichia coli O157:H7 PT-32 in logarithmic phase encoding Stx-1 and Stx-2 gene by broth macrodilution assay.
Test [8] relates to Escherichia coli. As to the kind of experiment: Antimicrobial activity against Escherichia coli O157:H7 PT-40 in logarithmic phase encoding Stx-2 gene by broth macrodilution assay. In kind it is functional.
For test [9], the system named is Escherichia coli. As to the kind of experiment: Antimicrobial activity against Escherichia coli C600::933W in logarithmic phase encoding Stx-2 gene by broth macrodilution assay. In kind it is functional.

Values after ≈ are worked out from the molar mass of the structure shown. Active and inactive are the calls of the source. The rule behind the calls is not given here.

Consider `CC1(C)S[C@@H]2[C@H](NC(=O)[C@H](N)c3ccccc3)C(=O)N2[C@H]1C(=O)O` [AMPICILLIN], for which the MIC against Escherichia coli [1] is 8 µg/mL (≈ 22.9 µM); with Escherichia coli [2], 4 µg/mL (≈ 11.4 µM); against Escherichia coli [4], 8 µg/mL (≈ 22.9 µM); against Escherichia coli [5], 4 µg/mL (≈ 11.4 µM); against Escherichia coli [6] it was 8 µg/mL (≈ 22.9 µM). Besides, in the test on Escherichia coli [3], the result was Active.
Turning to `CC[C@H]1OC(=O)[C@H](C)[C@@H](O[C@H]2C[C@@](C)(OC)[C@@H](O)[C@H](C)O2)[C@H](C)[C@@H](O[C@@H]2O[C@H](C)C[C@H](N(C)C)[C@H]2O)[C@](C)(O)C[C@@H](C)CN(C)[C@H](C)[C@@H](O)[C@]1(C)O` [AZITHROMYCIN], the MIC was 2.6 µg/mL (≈ 3.47 µM) in the test with Escherichia coli [7]; 2 µg/mL (≈ 2.67 µM) against Escherichia coli [1]; 4 µg/mL (≈ 5.34 µM) against Escherichia coli [8]; 2 µg/mL (≈ 2.67 µM) with Escherichia coli [9]; 2 µg/mL (≈ 2.67 µM) in the test on Escherichia coli [2]; 2.6 µg/mL (≈ 3.47 µM) against Escherichia coli [4]. In addition, the MIC against Escherichia coli [5] turned out to be 2.6 µg/mL (≈ 3.47 µM); against Escherichia coli [6], 2 µg/mL (≈ 2.67 µM).
For `CO/N=C(\C(=O)N[C@@H]1C(=O)N2C(C(=O)O)=C(CSc3nc(=O)c(O)nn3C)CS[C@H]12)c1csc(N)n1` [CEFTRIAXONE], the MIC was 0.03 µg/mL (≈ 0.0541 µM) against Escherichia coli [7]; 0.03 µg/mL (≈ 0.0541 µM) in the test on Escherichia coli [1]; 0.06 µg/mL (≈ 0.108 µM) against Escherichia coli [8]; 0.03 µg/mL (≈ 0.0541 µM) against Escherichia coli [9]; 0.03 µg/mL (≈ 0.0541 µM) with Escherichia coli [2]; 0.06 µg/mL (≈ 0.108 µM) against Escherichia coli [4]. For the same molecule, the MIC in the test with Escherichia coli [5] came to 0.03 µg/mL (≈ 0.0541 µM); in the test with Escherichia coli [6], 0.06 µg/mL (≈ 0.108 µM).
Turning to `C[C@H]1c2cccc(O)c2C(=O)C2=C(O)[C@]3(O)C(=O)C(C(N)=O)=C(O)[C@@H](N(C)C)[C@@H]3[C@@H](O)[C@@H]21.O` [DOXYCYCLINE], the MIC in the test on Escherichia coli [7] was determined as 1 µg/mL; in the test with Escherichia coli [1], 1 µg/mL; against Escherichia coli [8] it was 1 µg/mL; in the test with Escherichia coli [9], 0.5 µg/mL; with Escherichia coli [2], 0.25 µg/mL; against Escherichia coli [4] it was 1 µg/mL. For the same molecule, the MIC in the test with Escherichia coli [5] and in the test with Escherichia coli [6] was 0.5 µg/mL in each case. The outcome in the test with Escherichia coli [3] was Active.
With `C[C@@H]1O[C@@H]1P(=O)(O)O` [FOSFOMYCIN], the MIC is 16 µg/mL (≈ 116 µM) in the test with Escherichia coli [7]; 2 µg/mL (≈ 14.5 µM) with Escherichia coli [1]; 16 µg/mL (≈ 116 µM) against Escherichia coli [8]; 2 µg/mL (≈ 14.5 µM) against Escherichia coli [9]; 2 µg/mL (≈ 14.5 µM) in the test with Escherichia coli [2]; 16 µg/mL (≈ 116 µM) against Escherichia coli [4]. The MIC is 16 µg/mL (≈ 116 µM) against Escherichia coli [5] and 0.5 µg/mL (≈ 3.62 µM) against Escherichia coli [6].
As to `CO[C@H]1/C=C/O[C@@]2(C)Oc3c(C)c(O)c4c(O)c(c(/C=N/N5CCN(C)CC5)c(O)c4c3C2=O)NC(=O)/C(C)=C\C=C\[C@H](C)[C@H](O)[C@@H](C)[C@@H](O)[C@@H](C)[C@H](OC(C)=O)[C@@H]1C` [RIFAMPIN], the MIC against Escherichia coli [7] was 4 µg/mL (≈ 4.86 µM); with Escherichia coli [1], 8 µg/mL (≈ 9.72 µM); against Escherichia coli [8] it was 4 µg/mL (≈ 4.86 µM); in the test with Escherichia coli [9], 8 µg/mL (≈ 9.72 µM); with Escherichia coli [2] it was 4 µg/mL (≈ 4.86 µM); in the test on Escherichia coli [4] it was 16 µg/mL (≈ 19.4 µM). The MIC with Escherichia coli [5] amounted to 2 µg/mL (≈ 2.43 µM); against Escherichia coli [6] it was 16 µg/mL (≈ 19.4 µM).
Regarding `Cc1cc(NS(=O)(=O)c2ccc(N)cc2)no1` [SULFAMETHOXAZOLE], the MIC came out at 0.13 µg/mL (≈ 0.513 µM) with Escherichia coli [7]; 0.03 µg/mL (≈ 0.118 µM) against Escherichia coli [1]; 0.13 µg/mL (≈ 0.513 µM) in the test on Escherichia coli [8]; 0.01 µg/mL (≈ 0.0395 µM) in the test on Escherichia coli [9]; 0.004 µg/mL (≈ 0.0158 µM) against Escherichia coli [2]; 0.13 µg/mL (≈ 0.513 µM) in the test with Escherichia coli [4]. Besides, the MIC with Escherichia coli [5] was 0.13 µg/mL (≈ 0.513 µM); against Escherichia coli [6], 0.03 µg/mL (≈ 0.118 µM).
Consider GENTAMICIN, for which the MIC against Escherichia coli [8], in the test on Escherichia coli [9] and against Escherichia coli [5] was 0.25 µg/mL each time.
